Source: ChEMBL document CHEMBL4368869, “'Second-generation' 1,2,3-triazole-based inhibitors of Porphyromonas gingivalis adherence to oral streptococci and biofilm formation” (Medchemcomm, 2019)

How the values were obtained:
Porphyromonas gingivalis = assay: Antibiofilm activity against Porphyromonas gingivalis ATCC 33277 assessed as inhibition of Porphyromonas gingivalis ATCC 33277 adherence to Streptococcus gordonii after 22 hrs by laser scanning confocal microscopic analysis; assay type: functional, organism-based
Summary of the method: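 S. gordonii DL-1, labelled with hexidium iodide and adjusted to OD600 0.8 in PBS, is grown 24 h at 37 °C with shaking under anaerobic conditions on coverslips. Carboxyfluorescein-labelled P. gingivalis (OD600 0.4) is pre-incubated 30 min with compound (final 0–60 μM, 0.1% DMSO) and added, then incubated anaerobically 22 h. After PFA fixation, confocal imaging reads the green/red fluorescence ratio. IC50 is the concentration halving that ratio. Triplicates, three independent experiments.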

TIGK [1] = assay: Cytotoxicity against human TIGK cells assessed as reduction in ATP levels at 60 uM after 18 hrs by CellTiterGlo reagent-based assay; assay type: cell-based
Summary of the method: (§1)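 TIGK cells are seeded at 4000/well and grown 24 h, then exposed 18 h to compound. They are washed three times with PBS and treated with CellTiterGlo substrate, 2 min with shaking plus 10 min static. Total ATP is read by luminescence. Reduction is judged against cells in medium with 0.1% DMSO, p<0.05.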

TIGK [2] = assay: Cytotoxicity against human TIGK cells assessed as increase in LDH release at 5 to 60 uM after 18 hrs by LDH release assay; assay type: cell-based
Summary of the method: (§2)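 Immortalized gingival keratinocytes (TIGK) are seeded at 4000 cells/well, grown 24 h, then exposed 18 h to compound in fresh medium. Supernatant is mixed with LDH substrate for 30 min at room temperature, stopped, and read at OD 490 nm. Kit lysis buffer for 1 h serves as the positive control; medium alone is the negative control. Triplicate samples.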

TIGK [3] = assay: Cytotoxicity against human TIGK cells assessed as reduction in ATP levels after 18 hrs by CellTiterGlo reagent-based assay; assay type: cell-based; summary of the method: as §1
TIGK [4] = assay: Cytotoxicity against human TIGK cells assessed as increase in LDH release at 5 to 40 uM after 18 hrs by LDH release assay; assay type: cell-based; summary of the method: as §2
TIGK [5] = assay: Cytotoxicity against human TIGK cells assessed as reduction in ATP levels at 5 to 40 uM after 18 hrs by CellTiterGlo reagent-based assay; assay type: cell-based; summary of the method: as §1
TIGK [6] = assay: Cytotoxicity against human TIGK cells assessed as reduction in ATP levels at 5 to 20 uM after 18 hrs by CellTiterGlo reagent-based assay; assay type: cell-based; summary of the method: as §1
TIGK [7] = assay: Cytotoxicity against human TIGK cells assessed as increase in LDH release at 5 to 20 uM after 18 hrs by LDH release assay; assay type: cell-based; summary of the method: as §2
TIGK [8] = assay: Cytotoxicity against human TIGK cells assessed as reduction in ATP levels at 5 to 60 uM after 18 hrs by CellTiterGlo reagent-based assay; assay type: cell-based; summary of the method: as §1

Compound | IC50 (Porphyromonas gingivalis) | also measured
COc1ccc2cc(-c3cn(-c4ccc(S(=O)(=O)Cc5nc(-c6ccccc6)c(-c6ccccc6)o5)cc4)nn3)ccc2c1 | Not Active | 
[O-][S+](Cc1nc(-c2ccccc2)c(-c2ccccc2)o1)c1ccc(-n2cc(-c3cc(C(F)(F)F)cc(C(F)(F)F)c3)nn2)cc1 (stereo unspecified) | Not Active | 
Fc1ccccc1Nc1nc(Nc2ccccc2F)nc(-c2cn(-c3ccc(-c4nc(-c5ccc(Cl)cc5)c(-c5ccc(Cl)cc5)o4)cc3)nn2)n1 | Not Active | 
COc1ccc(-c2nc(-c3ccccc3-n3cc(-c4nc(Nc5ccc(F)cc5)nc(Nc5ccc(F)cc5)n4)nn3)oc2-c2ccc(OC)cc2)cc1 | Not Active | 
[O-][S+](Cc1nc(-c2ccccc2)c(-c2ccccc2)o1)c1ccc(-n2cc(-c3ccc(F)cc3)nn2)cc1 (stereo unspecified) | Not Active | 
Fc1ccccc1Nc1nc(Nc2ccccc2F)nc(-c2cn(-c3ccc(-c4nc(-c5ccco5)c(-c5ccco5)o4)cc3)nn2)n1 | Not Active | 
CCN(CC)c1nc(-c2cn(-c3ccc(-c4nc(-c5ccco5)c(-c5ccco5)o4)cc3)nn2)nc(N(CC)CC)n1 | Not Active | 
COc1ccc(-c2nc(-c3cccc(-n4cc(-c5nc(Nc6ccccc6F)nc(Nc6ccccc6F)n5)nn4)c3)oc2-c2ccc(OC)cc2)cc1 | Not Active | 
Fc1ccc(Nc2nc(Nc3ccc(F)cc3)nc(-c3cn(-c4ccccc4-c4nc(-c5ccccc5)c(-c5ccccc5)o4)nn3)n2)cc1 | Not Active | 
Fc1ccc(Nc2nc(Nc3ccc(F)cc3)nc(-c3cn(-c4cccc(-c5nc(-c6ccccc6)c(-c6ccccc6)o5)c4)nn3)n2)cc1 |  | Activity (TIGK [1]): Toxic; Activity (TIGK [2]): Non-Toxic; Activity (TIGK [3]): Dose-dependent effect
CCN(CC)c1nc(-c2cn(-c3ccc(-c4nc(-c5ccc(Cl)cc5)c(-c5ccc(Cl)cc5)o4)cc3)nn2)nc(N(CC)CC)n1 |  | Activity (TIGK [4]): Non-Toxic; Activity (TIGK [5]): Non-Toxic
[O-][S+](Cc1nc(-c2ccccc2)c(-c2ccccc2)o1)c1ccc(-n2cc(-c3cccnc3)nn2)cc1 (stereo unspecified) | Not Active | 
Fc1ccc(Nc2nc(Nc3ccc(F)cc3)nc(-c3cn(-c4ccc(-c5nc(-c6ccccc6)c(-c6ccccc6)o5)cc4)nn3)n2)cc1 | Not Active | 
Fc1ccc(Nc2nc(Nc3ccc(F)cc3)nc(-c3cn(-c4ccc(-c5nc(-c6ccc(F)cc6)c(-c6ccc(F)cc6)o5)cc4)nn3)n2)cc1 |  | Activity (TIGK [6]): Non-Toxic; Activity (TIGK [7]): Non-Toxic
Fc1ccccc1Nc1nc(Nc2ccccc2F)nc(-c2cn(-c3cccc(-c4nc(-c5ccco5)c(-c5ccco5)o4)c3)nn2)n1 | Not Active | 
Fc1ccc(Nc2nc(Nc3ccc(F)cc3)nc(-c3cn(-c4ccccc4-c4nc(-c5ccco5)c(-c5ccco5)o4)nn3)n2)cc1 |  | Activity (TIGK [2]): Non-Toxic; Activity (TIGK [8]): Non-Toxic

Compound | IC50 (Porphyromonas gingivalis) | also measured
COc1ccc2cc(-c3cn(-c4ccc([S+]([O-])Cc5nc(-c6ccccc6)c(-c6ccccc6)o5)cc4)nn3)ccc2c1 (stereo unspecified) | Not Active | 
COc1ccccc1-c1cn(-c2ccc([S+]([O-])Cc3nc(-c4ccccc4)c(-c4ccccc4)o3)cc2)nn1 (stereo unspecified) | Not Active | 
CCCCCc1ccc(-c2cn(-c3ccc([S+]([O-])Cc4nc(-c5ccccc5)c(-c5ccccc5)o4)cc3)nn2)cc1 (stereo unspecified) | Not Active | 
CCN(CC)c1nc(-c2cn(-c3ccc(-c4nc(-c5ccccc5)c(-c5ccccc5)o4)cc3)nn2)nc(N(CC)CC)n1 | Not Active | 
CCN(CC)c1nc(-c2cn(-c3cccc(-c4nc(-c5ccc(F)cc5)c(-c5ccc(F)cc5)o4)c3)nn2)nc(N(CC)CC)n1 | Not Active | 
O=S(=O)(Cc1nc(-c2ccccc2)c(-c2ccccc2)o1)c1ccc(-n2cc(-c3ccccc3C(F)(F)F)nn2)cc1 | Not Active | 
O=S(=O)(Cc1nc(-c2ccccc2)c(-c2ccccc2)o1)c1ccc(-n2cc(-c3cccnc3)nn2)cc1 | Not Active | 
COc1ccc(-c2nc(-c3cccc(-n4cc(-c5nc(Nc6ccc(F)cc6)nc(Nc6ccc(F)cc6)n5)nn4)c3)oc2-c2ccc(OC)cc2)cc1 | Not Active | 
CCN(CC)c1nc(-c2cn(-c3cccc(-c4nc(-c5ccco5)c(-c5ccco5)o4)c3)nn2)nc(N(CC)CC)n1 | Not Active | 
COc1ccc(-c2nc(-c3ccc(-n4cc(-c5nc(Nc6ccc(F)cc6)nc(Nc6ccc(F)cc6)n5)nn4)cc3)oc2-c2ccc(OC)cc2)cc1 | Not Active | 
Fc1ccccc1Nc1nc(Nc2ccccc2F)nc(-c2cn(-c3ccc(-c4nc(-c5ccccc5)c(-c5ccccc5)o4)cc3)nn2)n1 | Not Active | 
[O-][S+](Cc1nc(-c2ccccc2)c(-c2ccccc2)o1)c1ccc(-n2cc(-c3ccccc3C(F)(F)F)nn2)cc1 (stereo unspecified) | Not Active | 
CCN(CC)c1nc(-c2cn(-c3cccc(-c4nc(-c5ccc(OC)cc5)c(-c5ccc(OC)cc5)o4)c3)nn2)nc(N(CC)CC)n1 | Not Active | 
Fc1ccc(Nc2nc(Nc3ccc(F)cc3)nc(-c3cn(-c4cccc(-c5nc(-c6ccc(F)cc6)c(-c6ccc(F)cc6)o5)c4)nn3)n2)cc1 | Not Active | 
[O-][S+](Cc1nc(-c2ccccc2)c(-c2ccccc2)o1)c1ccc(-n2cc(-c3ccc(Oc4ccccc4)cc3)nn2)cc1 (stereo unspecified) | Not Active | 
